Experimental data from different studies.
Each line is one published result; the experiments were not run side by side.
Action: inhibitor
LDHA: L-lactate dehydrogenase A chain (LDHA, Homo sapiens, UniProt P00338)
PRMT3: Protein arginine N-methyltransferase 3 (PRMT3, Homo sapiens, UniProt O60678)
PTPN1: Tyrosine-protein phosphatase non-receptor type 1 (PTPN1, Homo sapiens, UniProt P18031)
NTRK1: High affinity nerve growth factor receptor (NTRK1, Homo sapiens, UniProt P04629)
TDP1: Tyrosyl-DNA phosphodiesterase 1 (TDP1, Homo sapiens, UniProt Q9NUW8)

| Compound | target | observed | method | pH | setting | IC50 |
| --- | --- | --- | --- | --- | --- | --- |
| NS(=O)(=O)c1cccc(Cc2c(-c3ccc(F)c(F)c3)[nH]n(-c3nc(C(=O)O)cs3)c2=O)c1 | LDHA | enzyme activity | – | – | – | > 50 µM |
| COc1cc(C[C@H]2C(=O)OC[C@@H]2Cc2ccc(OC)c(OC)c2)ccc1O | Cone cGMP-specific 3',5'-cyclic phosphodiesterase subunit alpha' (PDE6C, Homo sapiens, UniProt P51160) | enzyme activity | – | – | – | > 20 µM |
| Nc1ncnc2c1ncn2[C@@H]1O[C@H](CSCCNC(=O)NCc2ccccc2)[C@@H](O)[C@H]1O | PRMT3 | enzyme activity | fluorescence | – | – | 0.52 µM |
| C(/C=C/c1sc2c3ccccc3ccc2[n+]1CCCc1ccccc1)=C1/Sc2c(ccc3ccccc23)N1CCCc1ccccc1 | PRMT3 | enzyme activity | radiometric | – | – | 2.1 µM |
| CCOc1ccc2c(-c3cc(C)nc(Nc4cc(OC)cc(C(F)(F)F)c4)n3)cnn2n1 | Homeodomain-interacting protein kinase 3 (HIPK3, Homo sapiens, UniProt Q9H422) | enzyme activity | – | – | – | > 10 µM |
| COc1oc(=O)c2cc(N)ccc2c1Cl | Rhomboid protease AarA (Providencia stuartii, UniProt P46116) | enzyme activity | fluorescence | – | – | 71 µM |
| COc1cc(-c2cc(=O)c3c(O)c(OC)c(O[C@@H]4O[C@H](CO)[C@@H](O)[C@H](O)[C@H]4O[C@@H]4O[C@H](CO)[C@@H](O)[C@H](O)[C@H]4O)cc3o2)ccc1O | LDHA | enzyme activity | – | pH 7.4 | – | 260 µM |
| CC[C@@H](C(=O)Nc1ccc(C(N)=O)c(F)c1)n1cc(OC)c(-c2cc(Cl)ccc2-n2cc(C(F)(F)F)nn2)cc1=O | Coagulation factor IX (F9, Homo sapiens, UniProt P00740) | enzyme activity | – | – | – | 2.2 µM |
| CC1=C[C@@]2(C[C@H](C)[C@H]3CC=C(C)C(=O)[C@@H]3O2)OC1=O | PTPN1 | enzyme activity | – | – | – | > 500 µM |
| C[C@@H]1C[C@H]2O[C@@H]2CC/C=C/C(=O)Cc2cc(O)cc(O)c2C(=O)O1 | Mitogen-activated protein kinase kinase kinase 7 (MAP3K7, Homo sapiens, UniProt O43318) | enzyme activity | ATP luminescence | – | – | > 10 µM |
| CCn1ncc2c1-c1cnc(N)c(c1)O[C@H](C)c1cc(F)ccc1-c1nn(C)nc1C2 | NTRK1 | enzyme activity | – | – | – | 0.26 µM |
| O=C(c1ccccc1)c1ccc2n1CCC2C(=O)O (stereo not shown) | Solute carrier family 22 member 6 (SLC22A6, Homo sapiens, UniProt Q4U2R8) | transporter uptake | – | – | – | 0.653 µM |
| O=C(O)c1ccc(Nc2c(-c3ccc(S(=O)(=O)O)cc3)nc3ccccn23)cc1 | TDP1 | enzyme activity | – | – | – | > 100 µM |
| C=CC(=O)Nc1cc(Nc2nccc(Nc3cc(Cl)c(F)cc3C(C)(C)O)n2)c(OC)cc1N1CC[C@@H](N(C)C)C1 | NTRK1 | enzyme activity | – | – | with preincubation | > 10 µM |
| CSc1ccc(/C=C2/C(C)=C(CC(=O)O)c3cc(F)ccc32)cc1 | High affinity 3',5'-cyclic-AMP phosphodiesterase 7A (PDE7A, Homo sapiens, UniProt Q13946) | enzyme activity | – | – | – | > 100 µM |
| N[C@@H](Cc1ccc(C(F)(F)P(=O)(O)O)cc1)C(=O)O | PTPN1 | enzyme activity | absorbance | – | – | 500 µM |
| Nc1ncnc2c1ncn2[C@@H]1O[C@H](CSCCNC(=O)NCCc2ccccc2)[C@@H](O)[C@H]1O | PRMT3 | enzyme activity | fluorescence | – | – | > 100 µM |
| O=c1cc(-c2ccc(O)cc2)oc2c([C@@H]3O[C@H](CO)[C@@H](O)[C@H](O)[C@H]3O)c(O)cc(O)c12 | Amine oxidase [flavin-containing] A (MAOA, Homo sapiens, UniProt P21397) | enzyme activity | – | – | – | 38.6 µM |
| COc1cc2c(OC)nc3c4cc5c(cc4cc(OCCCN4CCC(O)CC4)c3c2cc1OC)OCO5 | TDP1 | enzyme activity | – | – | – | 5.5 to 13 µM |
